Experimental findings from ChEMBL document CHEMBL2331234, “Novel analgesic/anti-inflammatory agents: 1,5-diarylpyrrole nitrooxyalkyl ethers and related compounds as cyclooxygenase-2 inhibiting nitric oxide donors” (J Med Chem, 2013) are described below.

Assay [1] relates to Rattus norvegicus. In words: Antiinflammatory activity in Sprague-Dawley/Wistar rat assessed as decrease in carrageenan-induced hyperalgesia at 20 mg/kg, po administered 4 hrs after carrageenan-challenge measured after 120 mins (reference value: 31.4 +/- 3.7 g). Format: functional.
Assay [2] has as its system Rattus norvegicus. The assay can be described thus: Antiinflammatory activity in Sprague-Dawley/Wistar rat assessed as decrease in carrageenan-induced hyperalgesia at 20 mg/kg, po administered 4 hrs after carrageenan-challenge measured after 60 mins (reference value: 33.9 +/- 3.7 g). In kind it is functional.
The subject of assay [3] is Rattus norvegicus. In words: Antiinflammatory activity in Sprague-Dawley/Wistar rat assessed as decrease in carrageenan-induced hyperalgesia at 20 mg/kg, po administered 4 hrs after carrageenan-challenge measured after 30 mins (reference value: 34.8 +/- 3.0 g). In kind it is functional.
A further assay deals with Mus musculus. The assay can be described thus: Antinociceptive activity in po dosed Swiss albino mouse assessed as reduction in number of acetic acid-induced writhing counted 5 mins after acetic acid challenge counted for 10 mins. Format: functional. The settings on record: read-out: MED. The method, boiled down: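 Male Swiss albino mice (23-25 g) dosed orally, then given 0.6% acetic acid (10 mL/kg) ip. Stretching movements counted for 10 min, starting 5 min after the acetic acid. Control group received CMC. At least 7 mice/group; mean ± SEM, ANOVA with Fisher's PLSD.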

The test system of assay [4] is Aorta. In words: Vasorelaxant activity in Wistar rat endothelium-removed thoracic aortic rings assessed as reduction of KCl-induced vasoconstriction at 0.001 uM to 10 uM treated after KCl-challenge in presence of guanylate cyclase inhibitor 1H-[1,2,4]-oxadiazolo[4,3-a]quinoxalin-1-one. Format: functional, tissue-based. The method, boiled down:
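Endothelium-denuded aortic rings from male Wistar rats (250-350 g) were preincubated with ODQ 1 µM. Rings were contracted with KCl 30 mM, then given 3-fold increasing concentrations from 1 nM to 10 µM. Emax is the % relaxation of KCl tone. pIC50 was calculated when efficacy reached 50%, from 6-10 experiments.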

Assay [5] concerns Aorta. The assay can be described thus: Vasorelaxant activity in Wistar rat endothelium-removed thoracic aortic rings assessed as reduction of KCl-induced vasoconstriction treated after KCl-challenge. In kind it is functional, tissue-based. The method, boiled down:
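Thoracic aortic rings from male Wistar rats (250-350 g), endothelium removed by rubbing; removal confirmed as <10% relaxation to ACh 10 µM in KCl 30 mM-contracted rings. Rings contracted with KCl 30 mM; at plateau, 3-fold increasing compound concentrations (1 nM-10 µM) added. Isometric tension recorded. Emax given as % of KCl tone; pIC50 as -log molar concentration halving that tone. 6-10 experiments; also run with ODQ 1 µM.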

The test system of a further assay is J774. The assay can be described thus: Selectivity index, ratio of IC50 for COX1 in mouse J774 cells […]. Format: cell-based.
Assay [6] deals with Prostaglandin G/H synthase 1 (Homo sapiens, UniProt P23219). In words: Inhibition of COX1 in human whole blood assessed as reduction in TXB2 generation. Summed up:
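Clotting assay in whole blood from three healthy volunteers with no NSAID for 2 weeks. Compounds in DMSO were added at 0.1-300 µM final. Blood clotted in glass tubes at 37 °C for 1 h. Serum TXB2 was measured by RIA as a reflection of platelet COX-1 activity driven by endogenous thrombin.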

Assay [7] can be described thus: (§1) Inhibition of interleukin 1 beta-induced glycosaminoglycan release in bovine articular cartilage of metacarpophalangeal joints of feet treated 48 hrs after interleukin 1beta-challenge by DMB colorimetric assay. Format: functional, Bos taurus. The method, boiled down:
(§2)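 Bovine metacarpophalangeal cartilage slices (about 100 mg per well) were cultured in serum-free DMEM at 37 °C, 5% CO2, with medium changed on days 1 and 2. On day 3 the slices were challenged with IL-1β 30 ng/mL plus compound for 48 h. GAG release was measured by the DMB (Farndale) assay and expressed as % of IL-1β alone, n = 3. EC50 is given with 95% CI.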

The species named for another assay is Bos taurus. Described as §1. Format: functional. Summed up:
as §2

Assay [8] relates to Rattus norvegicus. The assay can be described thus: Antiinflammatory activity in Sprague-Dawley/Wistar osteoarthritis model rat assessed as decrease in monoiodoacetate-induced hyperalgesia at 20 mg/kg, po bid for 14 days administered from day of monoiodoacetate-challenge followed by additional compound treatment after 30 mins […] by paw pressure test (reference value: 30.4 +/- 3.1 g). In kind it is functional.

Assay [9] relates to Rattus norvegicus. In words: Antiinflammatory activity in Sprague-Dawley/Wistar osteoarthritis model rat assessed as decrease in monoiodoacetate-induced hyperalgesia at 20 mg/kg, po bid for 14 days administered from day of monoiodoacetate-challenge […] post by paw pressure test (reference value: 32.6 +/- 2.9 g). In kind it is functional.
Assay [10] concerns Rattus norvegicus. The assay can be described thus: Antiinflammatory activity in Sprague-Dawley/Wistar rat assessed as decrease in carrageenan-induced paw edema at 10 mg/kg, po administered 3 hrs 30 mins after carrageenan-challenge measured after 60 mins (reference value: 2.48 +/- 0.06 mL). In kind it is functional.
Assay [11] deals with Rattus norvegicus. In words: Antiinflammatory activity in Sprague-Dawley/Wistar rat assessed as decrease in carrageenan-induced paw edema at 20 mg/kg, po administered 3 hrs 30 mins after carrageenan-challenge measured after 60 mins (reference value: 2.48 +/- 0.06 mL). Format: functional.
For assay [12], the system named is Rattus norvegicus. In words: Antiinflammatory activity in Sprague-Dawley/Wistar rat assessed as decrease in carrageenan-induced hyperalgesia at 10 mg/kg, po administered 4 hrs after carrageenan-challenge measured after 120 mins (reference value: 31.4 +/- 3.7 g). In kind it is functional.
For assay [13], the system named is Rattus norvegicus. The assay can be described thus: Antiinflammatory activity in Sprague-Dawley/Wistar rat assessed as decrease in carrageenan-induced hyperalgesia at 10 mg/kg, po administered 4 hrs after carrageenan-challenge measured after 60 mins (reference value: 33.9 +/- 3.7 g). In kind it is functional.
Assay [14] relates to Rattus norvegicus. The assay can be described thus: Antiinflammatory activity in Sprague-Dawley/Wistar rat assessed as decrease in carrageenan-induced hyperalgesia at 10 mg/kg, po administered 4 hrs after carrageenan-challenge measured after 30 mins (reference value: 34.8 +/- 3.0 g). In kind it is functional.

Active and inactive are the calls of the source. The rule behind the calls is not given here. Where only a bound is given, the exact number is not on record here.

Chain of Prostaglandin G/H synthase 1 (P23219 whole entry): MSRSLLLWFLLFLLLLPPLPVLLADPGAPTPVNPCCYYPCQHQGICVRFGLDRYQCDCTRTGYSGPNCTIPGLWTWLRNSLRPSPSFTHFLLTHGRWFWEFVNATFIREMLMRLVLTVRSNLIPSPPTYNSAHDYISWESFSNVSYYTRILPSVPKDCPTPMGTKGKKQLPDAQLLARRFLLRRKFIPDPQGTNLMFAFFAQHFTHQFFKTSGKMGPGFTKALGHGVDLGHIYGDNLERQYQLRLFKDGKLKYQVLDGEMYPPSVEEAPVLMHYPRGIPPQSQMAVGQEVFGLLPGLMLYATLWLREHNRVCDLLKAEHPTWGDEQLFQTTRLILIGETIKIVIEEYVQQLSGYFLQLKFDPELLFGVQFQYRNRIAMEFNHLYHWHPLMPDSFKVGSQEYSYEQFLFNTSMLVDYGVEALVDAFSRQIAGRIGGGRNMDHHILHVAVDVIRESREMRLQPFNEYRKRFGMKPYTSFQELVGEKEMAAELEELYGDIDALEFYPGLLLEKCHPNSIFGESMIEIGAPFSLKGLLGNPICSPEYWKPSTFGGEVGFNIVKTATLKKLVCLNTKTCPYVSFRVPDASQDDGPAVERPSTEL

`Cc1c(CCOCCO[N+](=O)[O-])cc(-c2ccc(S(C)(=O)=O)cc2)n1-c1ccc(F)cc1`: the Activity was determined as 43.8 g with Rattus norvegicus [1]; 49.2 g in the assay on Rattus norvegicus [2]; 56.8 g in the assay with Rattus norvegicus [3]; 45.1 g in the assay on Rattus norvegicus [8]; 43.5 g in the assay with Rattus norvegicus [9]; 1.87 mL with Rattus norvegicus [10]. Moreover, the Activity in the assay with Rattus norvegicus [11] was 1.92 mL; in the assay on Rattus norvegicus [12] it was 48.3 g; in the assay with Rattus norvegicus [13] it was 52.6 g; in the assay on Rattus norvegicus [14], 55.1 g. In addition, in the assay with Mus musculus, the minimal effective dose amounted to 10 mg/kg. In addition, the outcome with Aorta [4] was inactive. The figures for the 50% inhibitory concentration (IC50) (with Aorta [5]; in assay [6]; in assay [7]) were not below 10 µM, 31.2 µM and 1.5 µM, respectively. The pIC50 entry in the assay with Aorta [5] is “Dose-dependent effect”. In the assay with J774, the Ratio IC50 was more than 714. In assay [6], the IC80 came to 63.3 µM. Further, the inhibition entry (in assay [6]; in the assay filed under Bos taurus) was “Dose-dependent effect” throughout.
